Measured values published in PMC10527432 (Cell, 2023).
Entries after “also recorded” stand apart in the source; their conditions may differ. Read-outs that look alike come from different tables or passages of the source.

Experiments:
Tau fibrils = Tau fibrils (Homo sapiens, UniProt P10636); assay: [18F]-F0502B saturation binding assay with Tau PFFs; conditions: read-out: KD, Tau fibrils, 1 μM PFFs
Method in brief: (§1)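 PFFs (1 μM) were incubated with [18F]-labelled test compound (5–900 nM) for 1 h at 37 °C in 30 mM Tris-HCl pH 7.4, 0.1% BSA, 0.5% sodium ascorbate. Nonspecific binding was defined with 2 μM unlabeled compound. Samples were filtered, washed twice and counted by scintillation, in duplicate. Kd and Bmax were obtained by nonlinear fit to Y = Bmax*X/(X+Kd).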

α-Syn fibrils = α-Syn fibrils (Homo sapiens, UniProt P37840); assay: [18F]-F0502B saturation binding assay with α-Syn PFFs; conditions: read-out: KD, α-Syn fibrils, 1 μM PFFs
Method in brief: as §1

[1] = target: Aβ fibrils in AD patients (Homo sapiens, UniProt P05067); assay: Saturation binding assay with insoluble Aβ fraction from AD brain
Method in brief: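 Insoluble Aβ was extracted from AD gray matter by homogenization in 0.32 M sucrose, mesh sieving, and centrifugation in 1 M sucrose. This was followed by collagenase/dispase (2 mg/ml) digestion for 16 h at 37 °C and a discontinuous 1.05–1.8 M sucrose gradient.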

Aβ1–42 fibrils = Aβ1–42 fibrils (Homo sapiens, UniProt P05067); assay: [18F]-F0502B saturation binding assay with Aβ PFFs; conditions: read-out: KD, Aβ fibrils, 1 μM PFFs
Method in brief: as §1

[2] = target: Tau fibrils in AD patients (Homo sapiens, UniProt P10636); assay: Saturation binding assay with insoluble Tau fraction from AD brain
Method in brief: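 Insoluble Tau was extracted from AD brain in 10 mM Tris-HCl pH 7.4, 0.8 M NaCl, 1 mM EGTA, 10% sucrose. Sequential centrifugations up to 100,000 × g were performed at 4 °C. The pellet was resuspended in 20 mM Tris-HCl pH 7.4, 100 mM NaCl and run over a Superose 6 column.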

α-Syn aggregation = conditions: cited from earlier work
[3] = target: α-Syn deposits in PD/DLB brain homogenates (Homo sapiens, UniProt P37840); type: binding
Method in brief: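 Brain lysates from 4 control and 4 patient cases were normalized for aggregate levels by pS129 western blot. Homogenates (0.2 mg/ml) were incubated with [18F]-labelled test compound (5–900 nM) for 1 h at 37 °C in 50 mM Tris-HCl, 50 mM NaCl, 0.5% sodium ascorbate, pH 7.4. Samples were then filtered, washed twice and counted by scintillation.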

Aβ PFFs = Aβ PFFs (Homo sapiens, UniProt P05067); assay: Fibril binding assay; conditions: fluorescence; 0.08 μM fibrils, 5 μM compound
α-Syn aggregates = α-Syn aggregates (Homo sapiens, UniProt P37840, A53T); assay: Ex vivo staining after i.v. F0502B in AAV-α-Syn A53T mice; design: species or system mouse; conditions: 2 mg/kg i.v., 2 h
Method in brief: (§2)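 Eight-month-old mice received test compound at 2 mg/kg via the tail vein, and brain sections were prepared 2 h later. Sections were stained with anti-Aβ, anti-p-Tau (AT8), anti-p-α-Syn S129 and ThS, and co-localization was assessed. Cortex was examined for 5xFAD, 3xTg and Tau P301S mice. SN was examined for mice given unilateral stereotaxic AAV9-α-Syn A53T into SN at 3 months.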

Tau PFFs = Tau PFFs (Homo sapiens, UniProt P10636); assay: Fibril binding assay; conditions: fluorescence; 0.08 μM fibrils, 5 μM compound; regardless of 3R or 4R Tau
Method in brief: (§3)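 In the fluorescence screen, test compound (5 μM) in 50 mM Tris-HCl, 50 mM NaCl, pH 7.4 was added to fibrils or monomers (0.08 μM) in triplicate wells. Fluorescence was read at each compound's own excitation/emission wavelengths. α-Syn fibrils were commercial, dissolved to 1 mg/ml in PBS. Tau PFFs were assembled from 3 mg/mL protein with 12.5 μM heparin for 7 days at 37 °C with shaking; mixed 3R-4R fibrils used 0N3R and 2N4R at 1.5 mg/ml each.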

[4] = target: α-Syn deposits in mouse brain sections (Homo sapiens, UniProt P37840, A53T); assay: Staining of mouse brain sections containing α-Syn deposits; conditions: SN of AAV-α-Syn A53T-injected mice
[5] = test system: α-Syn deposits in mouse brain sections; assay: as above; conditions: SNCA transgenic mice treated with rotenone
Aβ plaques or NFTs in AD = assay: Counter-staining of AD patient brain sections; design: species or system human; conditions: AD patients
Aβ or Tau aggregates = assay: Ex vivo staining after i.v. F0502B in 5xFAD, 3xTg, Tau P301S mice; design: species or system mouse; conditions: 2 mg/kg i.v., 2 h
Method in brief: as §2

[6] = test system: α-Syn aggregates in primary neurons; assay: Fluorescence staining of primary neurons containing α-Syn aggregates; type: cell-based, rat; conditions: AAV-α-Syn + α-Syn PFFs, fluorescence microscopy
Method in brief: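 Primary embryonic rat neurons were cultured at 37 °C in 5% CO2 and infected with AAV-α-Syn at DIV7. At DIV12 they received sonicated α-Syn PFFs at 100 ng/ml final, with monomer as control. Test compound was then added and binding to the intracellular aggregates was assessed by fluorescence microscopy.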

Toxicology test in mice = type: in vivo; conditions: C57BL/6 mice
[7] = In vivo pharmacokinetics study in mice, i.v.; conditions: i.v. 5 mg/kg
Method in brief: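 Male ICR mice received 5 mg/kg i.v. Test compound was measured in plasma and brain homogenates at successive time points, with 3 mice per time point. Brain/plasma ratios, plasma half-life and clearance were derived; data are mean ± SD.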

α-Syn PFFs = α-Syn PFFs (Homo sapiens, UniProt P37840); assay: Fibril binding assay; conditions: fluorescence, 0.08 μM fibrils, 5 μM compound
Method in brief: as §3

[8] = target: aggregated α-Syn in PD brains (Homo sapiens, UniProt P37840); assay: In vitro competition assay against [3H]BF-227 in postmortem PD brain tissue; type: binding; conditions: read-out: Ki against [3H]BF227; postmortem PD brain tissue homogenate
Method in brief: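 Postmortem PD brain homogenate (α-Syn aggregates, no other amyloid) was used at a final 100 μg tissue/mL in PBS/0.1% BSA, pH 7.0. Unlabeled test compound (0.1–1000 nM; 0.25% DMSO final) was combined with [3H]BF-227 solution (~2 nM). 100% inhibition was defined by displacement with 1 μM unlabeled compound. Each concentration was run in triplicate, giving Ki.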

Aβ plaques or NFTs = assay: Counter-staining of mouse brain sections; conditions: Tau P301S, 5xFAD, 3xTg mice
Method in brief: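 Cortical slices from 14-month-old 3xTg, 6-month-old Tau P301S and 12-month-old 5xFAD mice were fixed and incubated with primary antibodies for 12 h at 4 °C. Alexa Fluor-conjugated secondary antibodies were applied for 3 h at room temperature, with DAPI (1 μg/ml) nuclear counterstain. Slices were imaged by confocal microscopy.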

[9] = target: α-Syn pathology in DLB and MSA patient brain (Homo sapiens, UniProt P37840); assay: Staining of DLB and MSA patient brain sections; conditions: DLB and MSA patients
[10] = target: aggregated α-Syn in PD/DLB patients (Homo sapiens, UniProt P37840); assay: Saturation binding assay with insoluble α-Syn fraction from PD/DLB brain
Method in brief: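 Insoluble α-Syn was extracted from frozen PD and DLB brain in 50 mM Tris-HCl pH 7.4, 800 mM NaCl, 10 mM NaF, 5 mM EDTA at 100,000 × g. Pellets were re-extracted with buffer containing 1% Triton X-100, then 1% Triton X-100 plus 30% sucrose. A final 1% sarkosyl step ran overnight, followed by a 100,000 × g spin.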

[11] = test system: synthetic α-Syn aggregates and Aβ fibrils; conditions: cited from earlier work
[12] = target: α-Syn aggregates in macaque brain (Homo sapiens, UniProt P37840, A53T); assay: PET imaging in non-human primate PD models; type: in vivo, rhesus macaques; conditions: macaques injected with AAV-α-Syn A53T
[13] = test system: α-Syn aggregates in macaque brain; assay: PET imaging in non-human primate PD models; type: in vivo, rhesus macaques; conditions: control macaques
[14] = target: LBs in human brain sections (Homo sapiens, UniProt P37840); assay: Autoradiography with human brain slices; type: binding; conditions: PD versus AD patients; 4 nM tracer
Method in brief: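 Post-mortem human brain slices, stored at −20 °C, were preincubated in PBS + 0.1% BSA (pH 7.4) to reach room temperature. They were then incubated with [18F]-labelled tracer at room temperature for 30 min, rinsed in cold buffer and once in distilled water, and dried. Slices were exposed to imaging plates for 3 h before development.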

Sequence of Tau fibrils in AD patients (P10636 623-708 limits assumed): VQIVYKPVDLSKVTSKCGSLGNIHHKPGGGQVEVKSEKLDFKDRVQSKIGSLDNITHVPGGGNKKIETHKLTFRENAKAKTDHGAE
Sequence of Aβ fibrils in AD patients (P05067 672-711 limits assumed): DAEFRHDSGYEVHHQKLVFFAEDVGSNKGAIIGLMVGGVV
Sequence of Tau fibrils (P10636 1-441 isoform P10636-8): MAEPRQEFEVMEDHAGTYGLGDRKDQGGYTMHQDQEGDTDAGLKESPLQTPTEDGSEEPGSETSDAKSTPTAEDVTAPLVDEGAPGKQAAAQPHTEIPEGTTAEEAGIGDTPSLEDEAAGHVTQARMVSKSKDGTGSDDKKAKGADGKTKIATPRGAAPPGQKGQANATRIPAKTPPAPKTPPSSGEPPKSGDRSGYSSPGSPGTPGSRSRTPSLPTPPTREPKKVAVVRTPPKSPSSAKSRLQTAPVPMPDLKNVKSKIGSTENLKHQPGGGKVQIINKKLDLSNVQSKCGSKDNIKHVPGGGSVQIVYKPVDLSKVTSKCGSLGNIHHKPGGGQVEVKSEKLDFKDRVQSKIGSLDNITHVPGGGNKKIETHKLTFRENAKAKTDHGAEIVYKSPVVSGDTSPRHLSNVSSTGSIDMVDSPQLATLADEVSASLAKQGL
Sequence of Tau PFFs (P10636 1-441 isoform P10636-8): as above
Sequence of Aβ PFFs (P05067 672-713 limits assumed): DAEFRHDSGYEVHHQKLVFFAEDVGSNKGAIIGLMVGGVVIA
Sequence of Aβ1–42 fibrils (P05067 672-713 limits assumed): as above

Compound: Cc1cc2nc(/C=C/c3ccc(O)c(Br)c3)sc2cc1N(C)CCOCCF [[^18F]-F0502B]
- Kd (Tau fibrils): 120 nM
- Kd (α-Syn fibrils): 11 nM
- Kd ([1]; read-out: KD, Aβ fibrils in AD patients): 108 nM
- Kd (Aβ1–42 fibrils): 109 nM
- Kd ([2]; read-out: KD, Tau fibrils in AD patients): 151 nM

Compound: Oc1ccc(-c2cc(-c3cccc(Br)c3)n[nH]2)cc1O [anle138c]
- inhibition of α-Syn aggregation (α-Syn aggregation): complete the inhibition of α-Syn aggregation; also recorded: strong inhibition of α-Syn aggregation

Compound: Cc1cc2nc(/C=C/c3ccc(O)c(Br)c3)sc2cc1N(C)CCOCCF [F0502B]
- Kd ([3]; read-out: KD for α-Syn deposits in PD brains, PD brains): 4.26 to 7.32 nM
- Kd ([3]; read-out: Kd, DLB brain homogenates, unfractionated human DLB brain homogenates): 9.79 nM
- Kd ([3]; read-out: Kd, PD brain homogenates, unfractionated human PD brain homogenates): 4.26 nM
- binding to Aβ fibrils (Aβ PFFs): poorly bound
- ex vivo staining of α-Syn aggregates after i.v. injection (α-Syn aggregates): selectively stains α-Syn aggregates
- binding to Tau fibrils (Tau PFFs): poorly bound
- staining of α-Syn deposits in mouse brain sections [4]: specific association of F0502B with α-Syn aggregates
- staining of α-Syn inclusions [5]: stained the α-Syn inclusions that were positive for p-S129 and 5G4
- staining of Aβ plaques or NFTs in AD brains (Aβ plaques or NFTs in AD): but not Aβ plaques or NFTs
- ex vivo staining of Aβ or Tau aggregates after i.v. injection (Aβ or Tau aggregates): not Aβ or Tau aggregates
- signals in neurons with α-Syn aggregates [6]: specific association of F0502B with α-Syn aggregates
- effect on complete cell count or liver/renal functions (Toxicology test in mice): did not alter complete cell count or liver/renal functions
- Cl rate [7]: approximately 33.6 L/h/kg
- plasma half-life t1/2 [7]: 6.9 min
- brain versus plasma (B/P) ratio ([7]; 1 min): 0.106
- brain versus plasma (B/P) ratio ([7]; 1 h): 13.37
- binding selectivity toward α-Syn PFFs versus Aβ and Tau PFFs (α-Syn PFFs; counter screening): stronger binding affinity with α-Syn PFFs than with Aβ and Tau PFFs
- binding activities toward α-Syn PFFs (α-Syn PFFs; ThT positive control): specifically bound α-Syn fibrils
- Ki [8]: 3.4 nM
- staining of Aβ plaques or NFTs in mouse brain sections (Aβ plaques or NFTs): but not Aβ plaques or NFTs; also recorded: weakly associated with Aβ aggregates
- staining of α-Syn pathology in patient brain slides [9]: specific association of F0502B with α-Syn aggregates
- Kd ([10]; read-out: KD, aggregated α-Syn in DLB patients, DLB): 6.23 nM
- Kd ([10]; read-out: KD, aggregated α-Syn in PD patients, PD): 3.68 nM

Compound: thioflavin-S [ThS, reference compound]
- staining of α-Syn deposits in mouse brain sections [4]: stained all of these aggregates
- staining of Aβ plaques or NFTs in mouse brain sections (Aβ plaques or NFTs): stained all of these aggregates

Compound: CN(C)c1ncc(/C=C/c2nc3ccc(OCCF)cc3o2)s1 [BF-227]
- binding to α-Syn aggregates and Aβ fibrils in vitro [11]: binds to both synthetic α-Syn aggregates and Aβ fibrils in vitro

Compound: Cc1cc2nc(/C=C/c3ccc(O)c(Br)c3)sc2cc1N(C)CCOCC[18F] [[^18F]-F0502B]
- specific binding in PD/AD/healthy control tissues ([3]; total and nonspecific binding curves, frontal cortex): only specific binding with PD tissues but not AD or control tissues
- PET signal in brain [12]: demonstrable signals in the striatal regions
- PET signal in brain [13]: devoid of radiotracer retention
- autoradiographic binding to human brain sections [14]: selectively associated with LBs in brain sections from PD but not AD patients
- Bmax, Aβ fibrils in AD patients [1]: 2.34 fmol/nmol
- Bmax, Tau fibrils in AD patients [2]: 1.14 fmol/nmol
- Bmax, aggregated α-Syn in DLB patients ([10]; DLB): 12.30 fmol/nmol
- Bmax, aggregated α-Syn in PD patients ([10]; PD): 14.95 fmol/nmol
